This note sets out measurements from ChEMBL document CHEMBL1131479, “(R)-3,N-dimethyl-N-[1-methyl-3-(4-methyl-piperidin-1-yl) propyl]benzenesulfonamide: the first selective 5-HT7 receptor antagonist” (J Med Chem, 1998).

Molecules are shown by their SMILES.

Assay [1] addresses T1, 5-hydroxytryptamine receptor 7 (Homo sapiens, UniProt P34969). Nature of the assay: Binding affinity towards cloned human 5-hydroxytryptamine 7 receptor expressed in HEK 293 cells using [3H]5-CT. The assay is classed as cell-based, HEK293. An outline of the steps: (§1)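 Radioligand displacement binding on the receptor source and radioligand named in each line. Each value is the mean of at least two determinations, and every determination lay within 0.2 log unit of that mean.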

Assay [2] concerns the target T2, 5-hydroxytryptamine receptor 1A (Homo sapiens, UniProt P08908).
T2 sequence (P08908 whole entry): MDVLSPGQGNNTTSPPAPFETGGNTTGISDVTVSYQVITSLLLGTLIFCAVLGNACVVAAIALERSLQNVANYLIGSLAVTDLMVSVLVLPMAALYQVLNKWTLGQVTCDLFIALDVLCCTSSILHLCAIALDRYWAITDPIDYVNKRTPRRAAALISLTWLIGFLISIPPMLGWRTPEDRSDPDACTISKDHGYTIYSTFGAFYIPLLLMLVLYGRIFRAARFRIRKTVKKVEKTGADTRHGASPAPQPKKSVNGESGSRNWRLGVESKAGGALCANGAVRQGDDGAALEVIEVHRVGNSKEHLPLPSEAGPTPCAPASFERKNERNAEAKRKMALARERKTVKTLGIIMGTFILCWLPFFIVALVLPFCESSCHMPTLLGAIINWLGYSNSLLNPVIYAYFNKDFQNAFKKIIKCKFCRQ
The experiment in a line: The compound was tested for its binding affinity towards cloned human 5-hydroxytryptamine 1A receptor in HEK 293 cells using [3H]8-OH-DPAT. The assay is classed as cell-based, HEK293. Summed up:
as §1

The target in assay [3] is 5-hydroxytryptamine receptor 1B (Homo sapiens, UniProt P28222). The experiment in a line: The compound was tested for its binding affinity towards cloned human 5-hydroxytryptamine 1B receptor in CHO cells using [3H]5-HT. The assay is classed as cell-based. Summed up: (§2)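 Radioligand displacement on cloned human receptors expressed in the host cell line listed in each line. Values are the mean of at least two determinations, each within 0.2 log unit of the mean.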
5-hydroxytryptamine receptor 1B, sequence (P28222 whole entry): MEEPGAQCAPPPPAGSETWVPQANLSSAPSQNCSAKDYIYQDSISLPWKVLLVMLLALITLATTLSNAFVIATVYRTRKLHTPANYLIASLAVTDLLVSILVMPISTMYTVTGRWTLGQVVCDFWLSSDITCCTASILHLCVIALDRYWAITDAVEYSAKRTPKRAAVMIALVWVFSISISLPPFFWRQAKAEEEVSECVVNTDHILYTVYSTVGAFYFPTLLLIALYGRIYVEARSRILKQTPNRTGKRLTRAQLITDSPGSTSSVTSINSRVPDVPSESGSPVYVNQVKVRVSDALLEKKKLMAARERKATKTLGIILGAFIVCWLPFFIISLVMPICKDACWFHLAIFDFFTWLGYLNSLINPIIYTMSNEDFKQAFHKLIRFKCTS

Assay [4] concerns the target 5-hydroxytryptamine receptor 1D (Homo sapiens, UniProt P28221). The experiment in a line: The compound was tested for its binding affinity towards cloned human 5-hydroxytryptamine 1D receptor in CHO cells using [3H]5-HT. The format is cell-based. An outline of the steps:
as §2

Assay [5] has as its target 5-hydroxytryptamine receptor 1E (Homo sapiens, UniProt P28566). Nature of the assay: The compound was tested for its binding affinity towards cloned human 5-hydroxytryptamine 1E receptor in CHO cells using [3H]5-HT. The format is cell-based. Summed up:
as §2

For assay [6], the target named is 5-hydroxytryptamine receptor 2A (Homo sapiens, UniProt P28223). Nature of the assay: The compound was tested for its binding affinity towards cloned human 5-hydroxytryptamine 2A receptor in HEK293 cells using [3H]-ketanserin. The assay is classed as cell-based. Summed up:
as §2

For assay [7], the target named is T3, 5-hydroxytryptamine receptor 1F (Homo sapiens, UniProt P30939).
T3 sequence (P30939 whole entry): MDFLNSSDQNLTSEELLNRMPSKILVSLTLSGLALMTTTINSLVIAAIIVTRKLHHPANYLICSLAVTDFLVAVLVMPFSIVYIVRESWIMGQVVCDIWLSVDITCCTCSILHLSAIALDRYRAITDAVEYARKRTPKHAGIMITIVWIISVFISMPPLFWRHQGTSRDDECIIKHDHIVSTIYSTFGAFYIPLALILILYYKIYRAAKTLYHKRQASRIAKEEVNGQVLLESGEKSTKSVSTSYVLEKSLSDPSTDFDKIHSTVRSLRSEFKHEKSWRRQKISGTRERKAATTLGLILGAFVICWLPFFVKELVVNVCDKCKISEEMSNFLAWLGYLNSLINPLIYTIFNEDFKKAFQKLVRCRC
Nature of the assay: The compound was tested for its binding affinity towards cloned human 5-hydroxytryptamine 1F receptor in CHO cells using [3H]5-HT. The format is cell-based. An outline of the steps: as §1

Assay [8] addresses 5-hydroxytryptamine receptor 2B (Homo sapiens, UniProt P41595). The experiment in a line: The compound was tested for its binding affinity towards cloned human 5-hydroxytryptamine 2B receptors in HEK293 cells using [3H]5-HT. The format is cell-based. An outline of the steps: (§3)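 Radioligand displacement binding on cloned human receptors expressed in HEK 293 cells: 5-HT2B labelled with [3H]-5-HT, 5-HT7 labelled with [3H]-5-CT. Each value is the mean of at least two determinations, each within 0.2 log unit of the mean.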

The target of assay [9] is T4, 5-hydroxytryptamine receptor 2C (Homo sapiens, UniProt P28335).
T4 sequence (P28335 whole entry): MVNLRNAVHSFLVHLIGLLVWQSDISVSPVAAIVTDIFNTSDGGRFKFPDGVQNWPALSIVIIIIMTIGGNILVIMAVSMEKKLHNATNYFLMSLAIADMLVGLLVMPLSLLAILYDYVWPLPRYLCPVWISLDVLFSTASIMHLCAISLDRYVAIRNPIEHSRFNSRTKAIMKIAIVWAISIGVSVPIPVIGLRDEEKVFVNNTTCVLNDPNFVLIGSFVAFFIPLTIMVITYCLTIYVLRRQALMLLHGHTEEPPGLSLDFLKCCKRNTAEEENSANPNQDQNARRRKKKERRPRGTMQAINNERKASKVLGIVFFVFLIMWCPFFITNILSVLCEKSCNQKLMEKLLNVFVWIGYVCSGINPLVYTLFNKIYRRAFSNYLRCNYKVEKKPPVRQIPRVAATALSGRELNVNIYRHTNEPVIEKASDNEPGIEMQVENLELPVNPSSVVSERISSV
The experiment in a line: The compound was tested for its binding affinity towards cloned human 5-hydroxytryptamine 2C receptor in HEK293 cells using [3H]mesulergine. The format is cell-based. An outline of the steps: as §1

For assay [10], the target named is T1, 5-hydroxytryptamine receptor 7. Nature of the assay: The compound was tested for its binding affinity towards cloned human 5-hydroxytryptamine 7 receptor in HEK 293 cells using [3H]5-CT. The format is cell-based, HEK293. An outline of the steps: as §3
For assay [11], the target named is 5-hydroxytryptamine receptor 6 (Homo sapiens, UniProt P50406). Nature of the assay: The compound was tested for its binding affinity towards cloned human 5-hydroxytryptamine 6 receptor in HeLa cells using […]. The assay is classed as cell-based. Summed up: as §2
5-hydroxytryptamine receptor 6, sequence (P50406 whole entry): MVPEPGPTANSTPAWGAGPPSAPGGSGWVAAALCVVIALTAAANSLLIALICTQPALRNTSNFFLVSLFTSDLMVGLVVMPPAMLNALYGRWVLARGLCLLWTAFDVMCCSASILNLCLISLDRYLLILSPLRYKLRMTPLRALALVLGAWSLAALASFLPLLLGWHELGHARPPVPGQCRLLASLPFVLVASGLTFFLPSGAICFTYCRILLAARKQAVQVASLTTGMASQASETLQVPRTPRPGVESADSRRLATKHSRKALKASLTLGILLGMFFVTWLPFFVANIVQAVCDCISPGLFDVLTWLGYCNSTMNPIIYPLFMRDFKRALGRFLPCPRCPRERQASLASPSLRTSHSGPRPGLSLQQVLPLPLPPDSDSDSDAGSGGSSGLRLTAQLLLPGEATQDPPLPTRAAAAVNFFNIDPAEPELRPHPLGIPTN
The next assay has as its target D(2) dopamine receptor (Homo sapiens, UniProt P14416). Nature of the assay: The compound was tested for its binding affinity towards cloned human Dopamine receptor D2 in CHO cells using [125I]iodosulpiride. The format is cell-based.
The target of a further assay is D(3) dopamine receptor (Homo sapiens, UniProt P35462). The experiment in a line: The compound was tested for its binding affinity towards cloned human Dopamine receptor D3 in CHO cells using [125I]iodosulpiride. The assay is classed as cell-based.
D(3) dopamine receptor, sequence (P35462 whole entry): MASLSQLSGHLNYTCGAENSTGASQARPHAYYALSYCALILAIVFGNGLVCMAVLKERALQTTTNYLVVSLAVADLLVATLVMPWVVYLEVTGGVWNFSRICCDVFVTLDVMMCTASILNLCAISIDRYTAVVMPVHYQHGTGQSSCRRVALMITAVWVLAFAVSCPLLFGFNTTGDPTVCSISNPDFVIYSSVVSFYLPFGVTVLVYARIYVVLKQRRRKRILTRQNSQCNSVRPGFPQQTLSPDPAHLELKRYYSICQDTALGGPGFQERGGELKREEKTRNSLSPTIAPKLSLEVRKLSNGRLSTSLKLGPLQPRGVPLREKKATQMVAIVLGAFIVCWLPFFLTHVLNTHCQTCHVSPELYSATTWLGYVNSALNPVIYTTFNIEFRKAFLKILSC
In assay [12] the target is T5, Alpha-1B adrenergic receptor (Homo sapiens, UniProt P35368).
T5 sequence (P35368 whole entry): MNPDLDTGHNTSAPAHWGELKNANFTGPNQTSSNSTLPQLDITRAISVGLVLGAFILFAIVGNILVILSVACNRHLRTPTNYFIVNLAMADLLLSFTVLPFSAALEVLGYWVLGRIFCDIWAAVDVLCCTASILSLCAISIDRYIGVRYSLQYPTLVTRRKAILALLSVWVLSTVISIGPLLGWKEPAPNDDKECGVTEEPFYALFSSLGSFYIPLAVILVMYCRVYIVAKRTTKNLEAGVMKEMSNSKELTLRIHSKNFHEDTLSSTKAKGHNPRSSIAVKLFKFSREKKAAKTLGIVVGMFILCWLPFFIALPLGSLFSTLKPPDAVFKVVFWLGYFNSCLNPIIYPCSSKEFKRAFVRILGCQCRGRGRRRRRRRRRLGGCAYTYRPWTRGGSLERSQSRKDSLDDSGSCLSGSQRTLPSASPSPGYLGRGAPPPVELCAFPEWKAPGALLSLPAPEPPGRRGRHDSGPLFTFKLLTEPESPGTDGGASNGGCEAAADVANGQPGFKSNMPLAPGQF
Nature of the assay: The compound was tested for its binding affinity towards adrenergic alpha-1B receptors.

T1 sequence (P34969 whole entry): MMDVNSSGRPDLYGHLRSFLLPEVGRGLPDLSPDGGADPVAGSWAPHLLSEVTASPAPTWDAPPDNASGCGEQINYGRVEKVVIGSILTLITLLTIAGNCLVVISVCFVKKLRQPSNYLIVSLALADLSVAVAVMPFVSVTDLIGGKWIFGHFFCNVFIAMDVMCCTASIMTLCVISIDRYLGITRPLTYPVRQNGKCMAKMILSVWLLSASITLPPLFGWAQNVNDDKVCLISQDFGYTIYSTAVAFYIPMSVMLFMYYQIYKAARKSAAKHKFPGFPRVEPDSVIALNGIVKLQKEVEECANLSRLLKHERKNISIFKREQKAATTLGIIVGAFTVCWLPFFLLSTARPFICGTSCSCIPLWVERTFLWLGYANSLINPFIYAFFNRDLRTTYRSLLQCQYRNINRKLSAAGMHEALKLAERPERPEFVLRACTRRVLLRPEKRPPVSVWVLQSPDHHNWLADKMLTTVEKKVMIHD
D(2) dopamine receptor, sequence (P14416 whole entry): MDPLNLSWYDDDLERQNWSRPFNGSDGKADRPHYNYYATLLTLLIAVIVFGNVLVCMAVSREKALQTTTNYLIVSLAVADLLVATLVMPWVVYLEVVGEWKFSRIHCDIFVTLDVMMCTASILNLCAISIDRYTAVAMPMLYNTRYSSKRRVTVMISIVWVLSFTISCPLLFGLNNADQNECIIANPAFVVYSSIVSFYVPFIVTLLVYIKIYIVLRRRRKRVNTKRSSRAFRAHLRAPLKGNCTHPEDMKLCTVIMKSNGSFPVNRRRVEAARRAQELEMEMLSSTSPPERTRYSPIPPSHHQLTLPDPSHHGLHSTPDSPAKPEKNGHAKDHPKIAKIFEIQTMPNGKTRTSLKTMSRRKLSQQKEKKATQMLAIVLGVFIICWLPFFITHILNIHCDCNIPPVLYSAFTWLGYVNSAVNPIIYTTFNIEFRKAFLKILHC
5-hydroxytryptamine receptor 2B, sequence (P41595 whole entry): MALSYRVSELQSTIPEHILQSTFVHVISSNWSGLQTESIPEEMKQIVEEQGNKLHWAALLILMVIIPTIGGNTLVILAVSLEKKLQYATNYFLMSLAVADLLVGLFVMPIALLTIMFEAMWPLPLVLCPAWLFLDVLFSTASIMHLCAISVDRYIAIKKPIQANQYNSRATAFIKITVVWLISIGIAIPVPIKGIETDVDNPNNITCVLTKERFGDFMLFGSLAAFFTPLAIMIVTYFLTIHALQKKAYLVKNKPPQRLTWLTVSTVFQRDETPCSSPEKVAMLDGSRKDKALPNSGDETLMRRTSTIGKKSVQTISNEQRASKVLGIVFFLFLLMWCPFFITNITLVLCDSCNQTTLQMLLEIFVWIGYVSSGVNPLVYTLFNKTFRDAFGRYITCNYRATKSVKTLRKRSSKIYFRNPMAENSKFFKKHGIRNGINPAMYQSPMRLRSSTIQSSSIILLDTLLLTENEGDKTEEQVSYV
5-hydroxytryptamine receptor 1D, sequence (P28221 whole entry): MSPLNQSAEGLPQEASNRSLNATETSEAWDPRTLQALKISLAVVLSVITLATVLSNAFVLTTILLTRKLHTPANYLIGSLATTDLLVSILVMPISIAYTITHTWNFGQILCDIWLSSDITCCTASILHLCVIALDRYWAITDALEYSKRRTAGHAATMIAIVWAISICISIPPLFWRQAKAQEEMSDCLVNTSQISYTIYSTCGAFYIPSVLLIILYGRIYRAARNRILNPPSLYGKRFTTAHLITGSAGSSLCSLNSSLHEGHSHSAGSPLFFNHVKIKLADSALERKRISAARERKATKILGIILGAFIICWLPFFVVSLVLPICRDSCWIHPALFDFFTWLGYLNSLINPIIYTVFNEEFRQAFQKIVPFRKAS
5-hydroxytryptamine receptor 2A, sequence (P28223 whole entry): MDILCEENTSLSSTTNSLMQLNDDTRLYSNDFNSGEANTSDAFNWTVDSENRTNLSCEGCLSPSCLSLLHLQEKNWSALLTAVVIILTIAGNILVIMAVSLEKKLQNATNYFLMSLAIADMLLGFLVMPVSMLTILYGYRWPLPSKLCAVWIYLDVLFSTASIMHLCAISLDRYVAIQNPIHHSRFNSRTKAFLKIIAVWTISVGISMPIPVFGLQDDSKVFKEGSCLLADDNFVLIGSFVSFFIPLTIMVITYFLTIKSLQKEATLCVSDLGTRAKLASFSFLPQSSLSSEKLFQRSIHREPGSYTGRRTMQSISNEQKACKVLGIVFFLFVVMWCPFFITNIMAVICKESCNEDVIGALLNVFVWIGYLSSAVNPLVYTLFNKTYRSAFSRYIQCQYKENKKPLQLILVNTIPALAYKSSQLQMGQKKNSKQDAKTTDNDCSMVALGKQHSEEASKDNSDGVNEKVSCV
5-hydroxytryptamine receptor 1E, sequence (P28566 whole entry): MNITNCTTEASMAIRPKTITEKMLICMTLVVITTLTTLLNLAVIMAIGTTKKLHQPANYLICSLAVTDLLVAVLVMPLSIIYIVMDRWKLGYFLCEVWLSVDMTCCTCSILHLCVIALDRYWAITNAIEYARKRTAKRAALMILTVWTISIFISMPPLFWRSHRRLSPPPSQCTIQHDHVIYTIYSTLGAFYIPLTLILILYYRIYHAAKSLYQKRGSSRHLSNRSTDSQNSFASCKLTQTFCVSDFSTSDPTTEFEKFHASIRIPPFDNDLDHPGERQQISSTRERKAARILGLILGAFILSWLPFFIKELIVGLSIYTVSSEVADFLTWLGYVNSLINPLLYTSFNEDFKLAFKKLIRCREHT

`C[C@@H]1CCCN(CC[C@@H](C)N(C)S(=O)(=O)c2cccc3ccccc23)C1`: in assay [1], the Ki is 126 nM.
In [1], `C[C@H]1CCCN(CC[C@@H](C)N(C)S(=O)(=O)c2cccc3ccccc23)C1` gave a Ki of 631 nM.
With `CC1CCN(CC[C@@H](C)N(C)S(=O)(=O)c2ccc(Br)c(Br)c2)CC1`, the affinity in assay [1], expressed as Ki, was 20 nM.
Turning to `CC1CCN(CC[C@@H](C)N(C)S(=O)(=O)c2cccc3ccccc23)CC1`, in [1], the Ki is 31.6 nM.
Compound `CC1CCCN(CCC(C)N(C)S(=O)(=O)c2cccc3ccccc23)C1` (configuration not stated) gave a Ki in assay [1] of 63.1 nM.
`C[C@@H]1CCCN(CC[C@H](C)N(C)S(=O)(=O)c2cccc3ccccc23)C1` gave a Ki in assay [1] of 1580 nM.
For `CC1CCN(CC[C@@H](C)N(C)S(=O)(=O)c2cc(Br)c(Br)s2)CC1`, the affinity in assay [1], expressed as Ki, was 15.8 nM.
`CC1CCN(CC[C@@H](C)N(C)S(=O)(=O)c2ccc(Cl)c(Cl)c2)CC1`: the Ki in assay [1] was 31.6 nM.
Same read-out and setting: the same measure for `C[C@H]1CCCN(CC[C@H](C)N(C)S(=O)(=O)c2cccc3ccccc23)C1`: over 10000 nM.
As to `Cc1cccc(S(=O)(=O)N(C)[C@H](C)CCN2CCC(C)CC2)c1` [SB-258719], the Ki was over 7940 nM in [2]; over 5010 nM in [3]; 3160 nM in assay [4]; over 15800 nM in assay [5]; over 15800 nM in [6]; over 6310 nM in assay [7]. In addition, the inhibitory constant (Ki) in assay [8] was over 5010 nM; in [9] it was over 15800 nM; in [10] it was 31.6 nM; in assay [11] it was over 15800 nM; on D(2) dopamine receptor, 3980 nM; at D(3) dopamine receptor, 3980 nM. For the same compound, the Ki in [12] is over 15800 nM.

In general, Ki refers to the dissociation constant of the complex between target and ligand, obtained from inhibition or displacement. Lower therefore signals tighter binding.
